HKDC1 inh = HKDC1 hexokinase inhibitors, primary screen, biochemical, fluorescence, uHTS. Q2TB90. recombinant HKDC1, G6PDH/diaphorase resazurin coupled fluorescence. inhibition, % at 20 µM. hit rate 0.16% among 340,000;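 active = inhibition above about 35% when tested at 20 µM, limit read from the data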
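Assay system: recombinant HKDC1 hexokinase; detection: coupled resazurin fluorescence, excitation 525 nm, emission 613 nm; benchmarks: DMSO-plus-enzyme-mix negative control, buffer-substituted positive control; compound dosing: single 20 µM dose; schedule: 90 min at room temperature in dark; also added: glucose plus 1 mM ATP as hexokinase substrates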
B2AR ag = beta2AR agonists driving receptor internalization, primary screen, cell-based, FAP fluorogen, flow cytometry; Am2.2-beta2AR cells; Beta-2 adrenergic receptor (Homo sapiens), P07550; response, % (test concentration not listed); hit rate 0.43% among 340,000; AID 504454, 2011;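 active = response above a set limit, near 3 SD of response in nonfluorescent compounds, cut at about 42% in these data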
UCH37 DUB inh = inhibitors of human UCH37 deubiquitinase, primary screen, biochemical, Ub-AMC cleavage, fluorescence | Ubiquitin carboxyl-terminal hydrolase isozyme L5 (Homo sapiens), Q9Y5K5 | inhibition, % (test concentration not listed) | purified proteasome/UCH37 | AID 588478, 2011 | hit rate 0.33% among 330,000;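 active = mean inhibition over replicate wells above about 20%, limit read from the data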
Target sequence (Q9Y5K5 whole entry, looked up): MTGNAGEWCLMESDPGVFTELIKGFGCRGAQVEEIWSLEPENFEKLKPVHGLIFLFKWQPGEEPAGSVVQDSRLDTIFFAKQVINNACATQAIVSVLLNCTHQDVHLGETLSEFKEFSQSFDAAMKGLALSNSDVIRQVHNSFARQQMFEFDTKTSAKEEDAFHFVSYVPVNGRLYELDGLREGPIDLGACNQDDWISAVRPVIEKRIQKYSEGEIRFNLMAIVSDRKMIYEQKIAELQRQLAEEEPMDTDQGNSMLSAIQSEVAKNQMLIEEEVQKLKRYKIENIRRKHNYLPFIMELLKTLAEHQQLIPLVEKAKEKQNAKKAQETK
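Schedule: 30 min plus 25 min, room temperature / Material: human UCH37 within purified proteasomes / Technique: AMC fluorescence intensity at 355/460 nm / Buffer or medium: pH 7.4 Tris-HCl (50 mM) with ovalbumin, ATP-MgCl2, DTT / Controls: wells without proteasome as full block, compound-free enzyme plus substrate as uninhibited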
H9c2 protect = cardioprotection against H2O2-induced cell death, primary screen, uHTS, H9c2 cells, ATPLite luminescence. H9c2 cardiomyocytes, H2O2 injury protection, 2 h. hit rate 0.63% among 360,000. AID 588492, 2011. protection from H2O2 cell death, % at 20 µM;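 active = compounds giving at least 50% protection of heart cells from peroxide-induced death in the single-dose screen, raw or plate-pattern-corrected value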
aDG glyco up = activators of alpha-DG glycosylation, primary screen, uHTS, Pro5-aDG cells, AlphaScreen | alpha-DG glycosylation AlphaScreen (IIH6); 0% Pro5, 100% B10-LARGE cell signal | activation, % at 10 µM | hit rate 0.22% among 360,000 | AID 624168, 2012;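 active = activation of at least 8% versus controls, or a plate z-score of at least 8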;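 note: Pro5 are CHO cells carrying HIG-tagged alpha-DG that lacks glycosylation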
PfGluPho inh = PfG6PD enzyme inhibitors, primary screen, biochemical, fluorescence intensity, uHTS; PfGluPho enzyme, NADPH resazurin-diaphorase fluorescence; glucose-6-phosphate dehydrogenase-6-phosphogluconolactonase (Plasmodium falciparum 3D7); inhibition, % at 20 µM; hit rate 0.78% among 350,000;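 active = inhibition reaching at least a set limit at 20 µM in the primary screen, cut at about 59% in these data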
Hits are given with their value; – = inactive; · = no result given. An excerpt weighted towards active compounds, which were near 2.1% of everything screened.

SMILES	HKDC1 inh	B2AR ag	UCH37 DUB inh	H9c2 protect	aDG glyco up	PfGluPho inh
COc1cc(/C=N/NC(=O)c2cc(-c3c(C)nn(-c4ccccc4)c3C)n[nH]2)ccc1O	–	–	·	51	–	–
O=C(NN=Cc1ccccc1OC(=O)N1CCOCC1)c1cccs1	·	·	–	·	·	·
CC(NC(N)=O)C(=O)Nc1ccc(Cl)c(S(=O)(=O)Nc2ccc(Cl)cc2)c1 (stereo not given)	–	–	–	–	–	–
CCOc1ccc(C=NNC(=O)c2ccc(Cn3cc([N+](=O)[O-])cn3)o2)cc1	·	·	–	·	·	·
COc1cc2oc3cc(C#Cc4ccc(N)cc4)ccc3c(=O)c2cc1OC	–	–	–	72	–	–
O=C(O)Cn1cc(C=NNc2ccc([N+](=O)[O-])cn2)c2ccccc21	·	·	–	·	·	·
O=C(NN=Cc1cccc([N+](=O)[O-])c1)c1ccncc1	·	·	–	·	·	·
COc1ccccc1NS(=O)(=O)c1ccc2oc(SCC(=O)N3CCNC3=O)nc2c1	–	–	–	54	–	–
CC(=O)OCCNc1cc(Sc2nc3ccccc3[nH]2)c2nonc2c1[N+](=O)[O-]	–	–	–	–	–	65
CCCOc1ccc(-c2cn3ccccc3n2)cc1[N+](=O)[O-]	–	–	–	–	–	–
CN1CCC(=C2c3ccccc3C(O)c3ccccc32)CC1 (stereo not given)	–	–	–	–	–	–
Cc1csc2nc(COC(=O)c3ccc(Cl)c([N+](=O)[O-])c3)cc(=O)n12	–	–	·	82	–	–
CC1CN(CC(=NO)C23CC4CC(CC(C4)C2)C3)CC(C)O1 (stereo not given)	·	·	–	·	·	·
Clc1ccc2c(N/N=C/c3ccc(Br)cc3)ccnc2c1	–	61	·	–	–	–
CCOc1cccc(-c2nn3c(-c4ccco4)nnc3s2)c1	–	–	–	64.5	–	–
CCn1nc(C)c(C=NNC(=O)c2ccoc2C)c1C	·	·	–	·	·	·
Cc1ccc(NC(=O)CCC(=O)N/N=C/c2cc([N+](=O)[O-])ccc2O)cc1	–	–	·	64	–	–
O=C(CCC(=O)Nc1cccc([N+](=O)[O-])c1)NN=Cc1cccs1	·	·	–	·	·	·
CN(C)CCCCNCCCNC(=O)C=NO	·	·	–	·	·	·
Cc1nc2ccccc2c(=O)n1/N=C/c1ccc2ccccc2c1O	–	–	·	57	–	–
COc1cc(C=NNC(=O)CCC(=O)Nc2ccc(Br)cc2)ccc1O	·	·	–	·	·	·
O=C1Nc2cnc(Cl)nc2Nc2ccccc21	·	·	·	56	–	·
C(=NNc1ccccn1)c1ccc(N2CCOCC2)cc1	·	·	–	·	·	·
O=c1[nH]cnc2sc3c(c12)CCC3	–	–	–	59.8	–	–
Nc1c(C(=O)N/N=C/c2cccnc2)oc2nc(-c3ccccc3)cc(-c3ccco3)c12	–	–	·	67.5	–	–
SMILES	HKDC1 inh	B2AR ag	UCH37 DUB inh	H9c2 protect	aDG glyco up	PfGluPho inh
O=C(NN=Cc1ccc(Cl)c([N+](=O)[O-])c1)c1cnccn1	·	·	–	·	·	·
CCOC(=O)CS(=O)(=O)c1nc(-c2ccc(F)cc2)cc(C(F)(F)F)n1	–	104	–	–	–	–
Cn1c(C=Nn2cnnc2)nc2ccccc21	·	·	–	·	·	·
Cc1sc2nc(CSCC(=O)N(C)CC(=O)Nc3ccc(F)cc3)[nH]c(=O)c2c1C	–	–	–	54	–	–
CCN1/C(=C/c2ccc3cc(C)ccc3[n+]2CC)Sc2cc(C)ccc21	–	·	–	–	–	–
O=C(CSc1nccn1-c1ncc(C(F)(F)F)cc1Cl)c1ccc(Cl)cc1	–	–	31	–	–	–
CCc1nnc(NC(=O)C(NC(=O)c2ccccc2Cl)C(C)C)s1 (stereo not given)	–	–	–	–	–	–
COC(CNC(=O)c1ccc2c3c(onc13)-c1ccccc1C2=O)OC	–	48.3	20.1	–	–	–
C=CCOc1ccccc1C=NO	·	·	–	·	·	·
O=C(NN=Cc1ccncc1)c1cccc([N+](=O)[O-])c1	·	·	–	·	·	·
Cn1nc(C(=O)Nc2nc(-c3ccccn3)cs2)c2ccccc2c1=O	–	–	–	55	–	–
O=C(Nc1nc(-c2ccccc2)cs1)c1ccco1	–	–	–	–	–	–
CS(=O)(=O)c1nc(-c2ccc(Br)cc2)cc(-c2ccccc2)c1C#N	–	–	–	–	–	–
COc1cc(-c2cnc3c(NC=O)cc(-c4cccnc4)cn23)cc(OC)c1OC	·	·	·	76	–	·
CCCCN1/C(=C/c2ccc3ccccc3[n+]2CC)Sc2ccccc21	–	·	–	–	8.4	–
CC(C)OCCCNC(=O)CCC(=O)NNc1nc2ccccc2c2nc(-c3ccccc3)nn12	–	–	–	84.4	–	–
Cc1ccc(S(=O)(=O)N(C)C)cc1NC(=S)Nc1cccc2ccccc12	–	–	·	–	–	61
CCOc1ccc(/C=C2\SC(=S)N(N3C(=O)C4CC4C3=O)C2=O)cc1 (stereo not given)	–	84.0	–	–	–	–
O=C1c2c([N+](=O)[O-])cc([N+](=O)[O-])cc2S(=O)N1Cc1ccccc1 (stereo not given)	–	–	–	–	–	62.5
CCOc1cccc(-c2c(C(=O)NN=C(C)c3ccccn3)nnn2-c2nonc2N)c1	·	·	–	·	·	·
Cc1ccc[n+](C2C(c3ccc([N+](=O)[O-])cc3)C(C#N)=C([S-])NC2(O)C2CC2)c1 (stereo not given)	–	–	–	–	–	–
Cc1cccc2c1c1ccc3c(c1n2C)C(=O)C=CC3=O	–	89	·	–	–	–
Cc1cccc2sc(NNC(=O)c3ccc(S(=O)(=O)N4CC(C)CC(C)C4)cc3)nc12 (stereo not given)	–	48	–	–	–	–
Cc1ccc(C(=O)N2CCCCC2)cc1NC1=C(Cl)C(=O)N(Cc2ccccc2)C1=O	–	–	–	–	–	–
CCCCC(=O)NN=Cc1ccc(Sc2cccc3cccnc23)o1	·	·	–	·	·	·
O=C(Cc1ccccc1)NCC(=O)NN=Cc1cccnc1	·	·	–	·	·	·
Oc1ccccc1C=NNC(=S)NC1CC2CCC1C2 (stereo not given)	·	·	–	·	·	·
CCOCCCNC(=O)CCC(=O)NNc1nc2ccccc2c2nc(-c3ccccc3)nn12	–	–	–	53.7	–	–
CCOC(=O)C(C(C)=NNC(=O)C1CC1c1ccccc1)C(C)C (stereo not given)	·	·	–	·	·	·

Source: PubChem BioAssay
